A short description of assay [1]: Selectivity ratio of Ki of alpha-1 adrenergic receptor to alpha-2 receptor.
The target in assay [2] is T1, Adrenergic receptor alpha-1 (Rattus norvegicus) (UniProt P15823+P23944+P43140). Kind of assay: Agonistic activity against Alpha-1 adrenergic receptor in rat aorta expressed as percent maximal analog response relative to phenylephrine as 100%. The assay is classed as functional, tissue-based. An outline of the steps: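 Aorta from rats of 150-300 g, either sex. Tissue checked with 30 nM phenylephrine, then a cumulative phenylephrine curve. After 90 min the test agent was added cumulatively. Contraction expressed as % of the maximum to 1 µM phenylephrine (= 100%). EC50 is the molar 50% effective concentration; Emax is the maximal response relative to phenylephrine.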
T1 sequence (P15823 whole entry, looked up): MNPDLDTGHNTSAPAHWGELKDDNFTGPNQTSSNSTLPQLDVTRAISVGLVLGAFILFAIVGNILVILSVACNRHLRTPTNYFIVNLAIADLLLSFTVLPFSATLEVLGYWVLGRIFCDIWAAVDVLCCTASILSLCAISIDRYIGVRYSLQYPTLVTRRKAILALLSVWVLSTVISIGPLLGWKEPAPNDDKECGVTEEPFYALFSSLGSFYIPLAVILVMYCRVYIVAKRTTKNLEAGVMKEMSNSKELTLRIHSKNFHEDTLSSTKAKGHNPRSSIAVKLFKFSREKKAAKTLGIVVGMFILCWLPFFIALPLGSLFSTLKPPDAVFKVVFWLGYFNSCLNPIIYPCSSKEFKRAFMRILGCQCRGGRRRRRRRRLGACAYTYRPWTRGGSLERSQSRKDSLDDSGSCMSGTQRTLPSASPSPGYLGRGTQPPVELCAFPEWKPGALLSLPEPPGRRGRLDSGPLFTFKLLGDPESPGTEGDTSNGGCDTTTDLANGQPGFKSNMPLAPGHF
T1 sequence (P23944 whole entry, looked up): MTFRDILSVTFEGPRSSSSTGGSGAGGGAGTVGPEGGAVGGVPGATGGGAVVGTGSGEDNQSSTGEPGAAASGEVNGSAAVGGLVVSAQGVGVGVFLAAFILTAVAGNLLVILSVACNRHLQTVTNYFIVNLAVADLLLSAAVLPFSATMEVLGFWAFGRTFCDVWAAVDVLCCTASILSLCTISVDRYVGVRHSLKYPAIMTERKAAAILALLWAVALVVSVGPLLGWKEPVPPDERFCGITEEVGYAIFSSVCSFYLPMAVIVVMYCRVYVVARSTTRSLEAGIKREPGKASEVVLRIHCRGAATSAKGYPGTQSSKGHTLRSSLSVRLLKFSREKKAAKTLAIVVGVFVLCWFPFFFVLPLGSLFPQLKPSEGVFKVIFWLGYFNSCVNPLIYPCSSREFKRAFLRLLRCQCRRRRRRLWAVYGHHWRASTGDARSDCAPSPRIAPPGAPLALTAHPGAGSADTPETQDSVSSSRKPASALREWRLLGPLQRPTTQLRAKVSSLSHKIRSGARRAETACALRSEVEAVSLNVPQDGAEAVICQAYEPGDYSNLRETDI
T1 sequence (P43140 whole entry, looked up): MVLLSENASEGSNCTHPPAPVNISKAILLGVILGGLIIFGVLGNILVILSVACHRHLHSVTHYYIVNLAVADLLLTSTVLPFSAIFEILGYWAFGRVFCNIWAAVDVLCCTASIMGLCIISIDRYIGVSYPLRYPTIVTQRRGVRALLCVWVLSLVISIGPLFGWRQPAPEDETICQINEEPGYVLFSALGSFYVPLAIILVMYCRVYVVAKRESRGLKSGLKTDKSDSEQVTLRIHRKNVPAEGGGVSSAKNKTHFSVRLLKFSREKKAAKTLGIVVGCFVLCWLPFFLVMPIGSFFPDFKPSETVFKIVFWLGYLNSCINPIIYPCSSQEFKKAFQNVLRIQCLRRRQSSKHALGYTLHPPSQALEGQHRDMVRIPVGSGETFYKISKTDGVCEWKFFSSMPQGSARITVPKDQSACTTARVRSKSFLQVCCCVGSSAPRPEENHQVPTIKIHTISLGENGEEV

Assay [3] in a line: alpha 2 antagonistic adrenoceptor activity in human blood platelets Potency ratio: IC50(medetomidine)/IC50(analog). The format is functional. An outline of the steps: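 Inhibition of epinephrine (30-100 µM)-induced primary-wave aggregation in aspirin (1 mM)-treated human platelet-rich plasma, with inhibitor added 1 min before agonist.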
Assay [4] has as its target T2, Adrenergic receptor alpha-2 (Homo sapiens, UniProt P08913+P18825+P18089).
T2 sequence (P08913 whole entry): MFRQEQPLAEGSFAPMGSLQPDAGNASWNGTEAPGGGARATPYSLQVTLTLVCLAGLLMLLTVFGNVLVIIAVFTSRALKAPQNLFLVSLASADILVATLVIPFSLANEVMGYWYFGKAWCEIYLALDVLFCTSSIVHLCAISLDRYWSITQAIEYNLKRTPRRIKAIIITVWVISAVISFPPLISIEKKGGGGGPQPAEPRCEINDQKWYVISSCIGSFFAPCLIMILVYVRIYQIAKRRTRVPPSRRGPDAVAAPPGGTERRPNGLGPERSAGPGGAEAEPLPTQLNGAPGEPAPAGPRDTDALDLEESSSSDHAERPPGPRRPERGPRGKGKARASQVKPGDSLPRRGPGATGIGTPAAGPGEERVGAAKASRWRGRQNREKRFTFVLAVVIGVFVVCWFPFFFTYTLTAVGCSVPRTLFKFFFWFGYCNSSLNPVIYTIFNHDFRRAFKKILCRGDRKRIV
T2 sequence (P18825 whole entry): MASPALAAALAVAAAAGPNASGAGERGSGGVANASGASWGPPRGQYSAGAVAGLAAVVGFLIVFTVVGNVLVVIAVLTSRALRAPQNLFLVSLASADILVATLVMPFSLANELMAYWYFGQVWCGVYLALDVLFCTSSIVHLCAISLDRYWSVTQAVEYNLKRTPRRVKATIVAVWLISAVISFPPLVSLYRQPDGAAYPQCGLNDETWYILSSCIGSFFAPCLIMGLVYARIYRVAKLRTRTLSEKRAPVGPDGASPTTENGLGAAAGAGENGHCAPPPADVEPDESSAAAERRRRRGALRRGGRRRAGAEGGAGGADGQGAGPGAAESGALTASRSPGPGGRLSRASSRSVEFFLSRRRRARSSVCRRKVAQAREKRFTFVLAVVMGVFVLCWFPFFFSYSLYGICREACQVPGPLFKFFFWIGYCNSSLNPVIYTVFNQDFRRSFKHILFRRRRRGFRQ
T2 sequence (P18089 whole entry): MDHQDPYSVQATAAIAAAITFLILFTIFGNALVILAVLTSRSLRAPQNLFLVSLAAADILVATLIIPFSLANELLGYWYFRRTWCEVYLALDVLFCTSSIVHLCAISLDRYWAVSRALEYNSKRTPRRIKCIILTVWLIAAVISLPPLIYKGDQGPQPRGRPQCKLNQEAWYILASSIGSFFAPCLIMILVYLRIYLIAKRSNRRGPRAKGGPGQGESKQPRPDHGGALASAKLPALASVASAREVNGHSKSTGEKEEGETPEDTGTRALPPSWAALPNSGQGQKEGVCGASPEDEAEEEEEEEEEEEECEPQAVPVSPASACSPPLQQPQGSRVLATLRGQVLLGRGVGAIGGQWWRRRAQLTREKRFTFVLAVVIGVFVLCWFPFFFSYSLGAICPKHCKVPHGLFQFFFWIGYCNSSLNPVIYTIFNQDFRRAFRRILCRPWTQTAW
The assay can be described thus: Alpha-2 adrenergic receptor antagonistic activity in human blood platelets. The format is functional, tissue-based. The procedure, abridged:
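Human platelet-rich plasma pretreated with 1 mM aspirin. Inhibitor at various concentrations added 1 min before epinephrine (30-100 µM).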

Assay [5] deals with T1, Adrenergic receptor alpha-1 (Rattus norvegicus). Kind of assay: Antagonistic activity against Alpha-1 adrenergic receptor in rat aorta. The assay is classed as functional, tissue-based. An outline of the steps:
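Rat aorta rings (rats 150-300 g, either sex) contracted by cumulative phenylephrine, with and without the antagonist. KB = [B]/(DR − 1), where DR is the dose ratio in the presence and absence of the antagonist.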

For orientation: Emax means the maximal effect, on the per cent scale that the assay sets. On to `CC(c1c[nH]cn1)c1cccc2ccccc12` (configuration not stated), for which the Ratio in assay [1] came to 17.2. This compound showed a maximum response (Emax) in assay [2] of 39%.
As usually defined, the IC50 is the point on the concentration scale where inhibition reaches its midpoint. A higher IC50 goes with weaker potency. Consider `c1cc2c3c(cccc3c1)C(c1c[nH]cn1)CC2` (configuration not stated), for which the Ratio in assay [1] amounted to 1.67. Further, the Potency ratio in assay [3] turned out to be 0.2. The IC50 in assay [4] came to 14.3 µM. Further, the Emax in assay [2] came to 38%.
For orientation: Kb means the equilibrium dissociation constant of an antagonist, usually derived from a functional assay. A lower Kb goes with a more potent antagonist. For `c1ccc2c3c(ccc2c1)CCCC3c1c[nH]cn1` (configuration not stated), in assay [5], the Kb is 0.136 µM. This compound showed an IC50 in assay [4] of 97.7 µM.
Turning to `C/C=C(\c1c[nH]cn1)c1cccc2ccccc12`, the Kb in assay [5] amounted to 3.39 µM. In assay [1], the Ratio was found to be 0.03. The Potency ratio in assay [3] amounted to 0.01. Moreover, in assay [4], the IC50 was 215.4 µM.

Values taken from ChEMBL document CHEMBL1129251 (J Med Chem, 1996).
